KCNK9 block: KCNK9 potassium channel inhibitors, primary screen, HEK293 cells, thallium flux; Potassium channel subfamily K member 9 (Homo sapiens), Q9NPC2; FluxOR thallium flux fluorescence; hits give low values; B-score at 10 µM; actives 1.2% (n = 310,000);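 active = ratio B-score over 3 SD below the library mean, with starting fluorescence within 5 SD of its mean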;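 also: negative B-score means less thallium flux so channel inhibition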
KCNK3 inh: human KCNK3 channel inhibitors, primary screen, CHO cells, FluxOR thallium flux, B-score; FluxOR fluorescence; hits give low values; B-score at 10 µM; actives 0.84% (n = 340,000);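 active = B-score under library mean minus 4 SD, starting fluorescence ratio at most library mean plus 5 SD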;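 also: more negative B-score means stronger inhibition of thallium flux through KCNK3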
Target sequence (O14649 whole entry, looked up): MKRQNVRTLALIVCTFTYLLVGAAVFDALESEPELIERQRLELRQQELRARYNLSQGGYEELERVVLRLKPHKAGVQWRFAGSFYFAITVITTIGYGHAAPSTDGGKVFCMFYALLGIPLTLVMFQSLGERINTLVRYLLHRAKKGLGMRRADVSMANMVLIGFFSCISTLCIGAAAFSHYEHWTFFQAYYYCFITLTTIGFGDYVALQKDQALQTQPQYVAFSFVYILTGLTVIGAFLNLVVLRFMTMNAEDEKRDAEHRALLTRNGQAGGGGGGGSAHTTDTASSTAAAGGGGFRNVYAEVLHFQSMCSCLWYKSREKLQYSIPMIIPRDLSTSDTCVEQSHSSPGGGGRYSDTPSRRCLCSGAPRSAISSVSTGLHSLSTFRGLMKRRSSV
Kir21 block: inhibitors of mouse Kir2.1 inward-rectifier potassium channel | Inward rectifier potassium channel 2 (Mus musculus), P35561 | HEK293-Kir2.1, FluxOR thallium flux fluorescence; hits give low values | B-score at 10 µM | actives 0.85% (n = 310,000);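 active = fluorescence ratio B-score at or below minus 3 SD of library scores, with starting-brightness B-score within 2 SD, cut at about -4.2 in these data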;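 also: channel flux triggered by added potassium and thallium sulfate stimulus; B-score of peak minus minimum fluorescence over baseline after thallium stimulus; more negative B-score means stronger Kir2.1 block with less thallium influx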
KCNQ1 inh: inhibitors of human KCNQ1 channel, primary screen, cell-based, thallium flux, high-throughput; B-score at 10 µM; actives 1.3% (n = 310,000); CHO-K1 KCNQ1, FluxOR thallium flux fluorescence; hits give high values; Potassium voltage-gated channel subfamily KQT member 1 (Homo sapiens), P51787;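 active = compounds whose thallium flux B-score, printed positive for inhibition, exceeds three library SD while starting fluorescence stays within three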;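 also: channel opened by potassium depolarization with thallium stimulus after 20 min compound exposure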
hERG protect: hERG rescue from dofetilide block, primary screen, cell-based, CHO-hERG, FluxOR thallium flux, dofetilide IC70. Voltage-gated inwardly rectifying potassium channel KCNH2 (Homo sapiens), Q12809. dofetilide IC70 present. actives 0.51% (n = 310,000). activation (rescue from dofetilide block), less the hit threshold, % at 10 µM;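 active = activation above the mean of controls blocked by dofetilide plus 5 SD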;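 also: thallium influx through hERG after potassium depolarization seen as dye fluorescence rise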
KCNQ1 pot: potentiators or activators of KCNQ1 channel, primary screen, cell-based, thallium flux, high-throughput. Potassium voltage-gated channel subfamily KQT member 1 (Homo sapiens), P51787. CHO-K1 KCNQ1, thallium flux FluxOR fluorescence; hits give high values. B-score at 10 µM. actives 0.35% (n = 310,000);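 active = fluorescence ratio B-score, a plate-corrected score, at least three library SD, with initial intensity B-score within 5 SD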
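Schedule – 37 °C overnight plating, 90-min dark dye load, 20-min compound pretreatment · System – stable KCNQ1 CHO-K1 line · Probe or stimulus – thallium- and potassium-containing depolarizing buffer · Measured by – kinetic FluxOR fluorescence, 10 s baseline plus 110 s post-stimulus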
KCNK9 inh conf: KCNK9 potassium channel inhibitors, confirmation, HEK293 cells, thallium flux, duplicate; actives 43% (n = 4,900); shares compounds with KCNK9 block; AID 492992, 2010; FluxOR thallium flux fluorescence; inhibition, % at 10 µM;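 active = thallium signal inhibited by more than 5 SD of the compound-free buffer control wells, on both duplicate plates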
Kir2-1 spec: mouse Kir2.1 channel inhibition, confirmation, selectivity assay for KCNK9 modulator project, cell-based, HEK293, thallium flux | Kir2.1 cells, FluxOR thallium flux fluorescence | AID 492993, 2010 | shares compounds with KCNK9 block | inhibition, % at 10 µM | actives 4% (n = 4,900);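 active = thallium signal drop more than 5 SD beyond the mean of the no-compound control wells, seen in both duplicate plates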;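 also: signal is fluorescence rise after thallium addition divided by baseline fluorescence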
KCNK9 uninduced: thallium flux in non-induced HEK293 cells, confirmation, counter-screen for KCNK9 inhibitor project, cell-based, second counter screen, non-induced KCNK9-HEK293. shares compounds with KCNK9 block. FluxOR thallium flux. AID 492997, 2010. inhibition, % at 10 µM. actives 40% (n = 4,900);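 active = thallium signal drop beyond 5 SD of the untreated control mean, on both duplicate plates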
Each line names hits and unclear results; the compound was inactive in the other large screens (follow-up assays come after a bar, where shown). The list is not random: actives were taken first. Their share in the collection is about 3.7%.

CCN(CC)S(=O)(=O)c1cccc(-c2nnc(SCCCC(=O)c3ccccc3)o2)c1	none | KCNK9 inh conf inactive | Kir2-1 spec inactive | KCNK9 uninduced inactive
CCOc1cc(C)c(C(C)C)cc1S(=O)(=O)n1cnc(C)c1	none | KCNK9 inh conf inactive | Kir2-1 spec inactive | KCNK9 uninduced inactive
O=C(O)c1ccccc1C(=O)NNc1cccc(Cl)n1	none
CSc1ccc(C(=O)N2CCc3ccc(NC(=O)c4ccccn4)cc3C2)cc1	none
CCn1cnc2c1c(=O)n(Cc1cccc([N+](=O)[O-])c1)c(=O)n2Cc1ccccc1	none | KCNK9 inh conf inactive | Kir2-1 spec inactive | KCNK9 uninduced inactive
N#Cc1nc(Cc2cccc3ccccc23)oc1NCCCn1ccnc1	none
COc1cccc(F)c1C(C[N+](=O)[O-])c1c(N)n(C)c(=O)n(C)c1=O (stereo not given)	none
CCC(C)(C)c1ccc(OCCCC[n+]2cccc(C)c2)c(C(C)(C)CC)c1	KCNK9 block -9.4, Kir21 block -6.4, KCNQ1 inh 10 | KCNK9 inh conf 38% | Kir2-1 spec 66% | KCNK9 uninduced 28%
CCC(C)NS(=O)(=O)c1ccc(OC)c(Cl)c1Cl (stereo not given)	none
CC(C)(C)c1cc(OC(=O)C2CCCC2)ccc1O	KCNK9 block -8.19 | KCNK9 inh conf 58.0% | Kir2-1 spec inactive | KCNK9 uninduced inactive
Cc1ccc(C2N(C)c3ccccc3-c3nc4ccccc4n32)o1 (stereo not given)	KCNK9 block -11.4 | KCNK9 inh conf 32.5% | Kir2-1 spec inactive | KCNK9 uninduced 30.5%
O=C(c1cccs1)C1CCCN(Cc2nc(Cc3ccccc3F)no2)C1 (stereo not given)	none | KCNK9 inh conf inactive | Kir2-1 spec inactive | KCNK9 uninduced inactive
COc1cc(OC)c(OC)cc1CN1CCN(Cc2cccn2C)CC1	none
O=C(CN1C(=O)c2cccc3cccc1c23)NC1CCCC1	none
Cc1ccc(C(=O)NCc2ccc(N3CCN(C(=O)OC(C)(C)C)CC3)cc2)cc1	none | KCNK9 inh conf inactive | Kir2-1 spec inactive | KCNK9 uninduced inactive
CN(Cc1cnccn1)Cc1ccccc1OCC(O)CN1CCc2ccccc2C1 (stereo not given)	none
O=C(O)C(Cc1ccccc1)N1C(=O)/C(=C/c2ccccc2)SC1=S (stereo not given)	none | KCNK9 inh conf inactive | Kir2-1 spec inactive | KCNK9 uninduced inactive
CN1c2ccccc2C2(C)CCCC3=Cc4cccc([N+](=O)[O-])c4OC312 (stereo not given)	KCNK9 block -10.4 | KCNK9 inh conf 57.0% | Kir2-1 spec inactive | KCNK9 uninduced 35.0%
Cc1ccc(NC2(c3nnnn3-c3c(C)cccc3C)CCCCC2)cc1	KCNK9 block -8.94 | KCNK9 inh conf 47.5% | Kir2-1 spec inactive | KCNK9 uninduced 43.5%
COc1cccc(/C(C)=N/N=C(\C)c2cccc(OC)c2)c1	KCNK9 block -14 | KCNK9 inh conf 60.5% | Kir2-1 spec inactive | KCNK9 uninduced inactive
CCCOC(=O)Cn1cnc2scc(-c3ccc(OC)cc3)c2c1=O	none | KCNK9 inh conf inactive | Kir2-1 spec inactive | KCNK9 uninduced inactive
O=C(NCc1nnc(SCC(=O)N2CCCc3ccccc32)n1-c1ccccc1)c1cccc2ccccc12	none
CC(SC1=NCCS1)C(=O)Nc1nnc(-c2ccc(Br)cc2)s1 (stereo not given)	KCNK9 block -18 | KCNK9 inh conf inactive | Kir2-1 spec inactive | KCNK9 uninduced 22%
COc1ccc(-c2[nH]ncc2/C=C(/C#N)C(=O)NC2CCCCCC2)cc1	none | KCNK9 inh conf inactive | Kir2-1 spec inactive | KCNK9 uninduced inactive
COc1cc(/C=N/N2C(=O)c3ccccc3NC2(C)c2cccc([N+](=O)[O-])c2)cc(Br)c1O (stereo not given)	KCNK9 block -14 | KCNK9 inh conf 56% | Kir2-1 spec inactive | KCNK9 uninduced 46%
CCOc1cc(CN2CCCC(C(=O)c3cccc(C(F)(F)F)c3)C2)ccc1O (stereo not given)	none | KCNK9 inh conf inactive | Kir2-1 spec inactive | KCNK9 uninduced inactive
COc1cc([N+](=O)[O-])ccc1NC(=S)NNC(=O)c1ccc2c(c1)OCO2	KCNQ1 inh 10 | KCNK9 inh conf inactive | Kir2-1 spec inactive | KCNK9 uninduced inactive
COc1ccc(/C=C(\C#N)c2nc3ccccc3[nH]2)cc1O	none
Cc1ccc(SCCN2CCC(NC(=O)OCc3ccccc3)CCC2=O)cc1 (stereo not given)	none | KCNK9 inh conf inactive | Kir2-1 spec inactive | KCNK9 uninduced inactive
Cc1cc(C(=O)O)sc1C	none
COc1cc(/C=C/C(=O)OCC(=O)NCC(=O)Nc2cccc(C)c2C)ccc1OC(F)F	none (no result: KCNK9 block, Kir21 block, KCNQ1 inh, hERG protect, KCNQ1 pot)
COc1ccccc1N1CCN(c2ccc3ccccc3n2)CC1	none
C=C(C(=O)c1ccccc1)C(c1ccccc1)C(C)C(=O)c1ccccc1 (stereo not given)	KCNK9 block -12, Kir21 block -4.4 | KCNK9 inh conf 73% | Kir2-1 spec inactive | KCNK9 uninduced 44%
CC(C)C(=O)Nc1nc(-c2ccc3c(c2)CCN3C(=O)C2CC2)cs1	KCNK9 block -8.88 | KCNK9 inh conf inactive | Kir2-1 spec inactive | KCNK9 uninduced inactive
O=S(=O)(c1ccc(F)cc1)N1CCN=C1SCc1cccnc1	none
N#CC1=C(N)OC2=C(CCc3ccccc32)C1c1ccccc1 (stereo not given)	KCNK9 block -8.7 | KCNK9 inh conf 36% | Kir2-1 spec inactive | KCNK9 uninduced 40%
OCCC1CN(Cc2cc3c(cc2Cl)OCO3)CCN1C1CCCC1 (stereo not given)	none
COC(=O)c1cc2occc2n1Cc1cccc(C)c1	none

Bioassay records deposited in PubChem by Johns Hopkins Ion Channel Center.
